In ChEMBL document CHEMBL1157762, “Sequence inversion and phenylalanine surrogates at the beta-turn enhance the antibiotic activity of gramicidin S” (J Med Chem, 2010):
Values after ≈ are worked out from the molar mass of the structure shown. Where a SMILES comes first, the peptide text is derived from it.

What was measured:
Listeria monocytogenes = test: Antibacterial activity against Listeria monocytogenes CECT 4032 after 24 hrs by turbidimetry; assay type: functional; conditions: CECT 4032, 24 h
In short: (§1)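 Frozen stocks thawed and grown two days in cation-adjusted Mueller-Hinton II broth at 37 °C. Exponential-phase cells washed twice in PBS pH 7.0 and resuspended in the same broth at 5 × 10^5 CFU/mL. Incubated 24 h at 37 °C with peptide, growth read by turbidity at 600 nm. Two experiments, triplicate samples. MIC50 taken as lowest concentration giving 50% growth inhibition versus untreated control.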

[1] = Therapeutic index, ratio of HC50 for sheep erythrocytes to MIC50 for polymyxin E-resistant Acinetobacter baumannii ATCC 19606
Staphylococcus aureus = test: Antibacterial activity against Staphylococcus aureus CECT 240 after 24 hrs by turbidimetry; assay type: functional; conditions: CECT 240, 24 h; in short: as §1

| Structure (SMILES) | MIC50 (Listeria monocytogenes) | selectivity ratio [1] | MIC50 (Staphylococcus aureus) |
| --- | --- | --- | --- |
| CC(C)C[C@@H]1NC(=O)[C@H](CCCN)NC(=O)[C@H](C(C)C)NC(=O)[C@H](C2c3ccccc3-c3ccccc32)NC(=O)[C@H]2CCCN2C(=O)[C@H](CC(C)C)NC(=O)[C@H](CCCN)NC(=O)[C@H](C(C)C)NC(=O)[C@H](C2c3ccccc3-c3ccccc32)NC(=O)[C@H]2CCCN2C1=O (HELM PEPTIDE1{L.[dP].[O=C([C@@H](N[*:1])C1c2ccccc2-c2ccccc21)[*:2]].V.[Orn].L.[dP].[O=C([C@@H](N[*:1])C1c2ccccc2-c2ccccc21)[*:2]].V.[Orn]}$PEPTIDE1,PEPTIDE1,1:R1-10:R2$$$V2.0) | 2.2 µM (≈ 2.84 µg/mL) | 0.1 |  |
| CC(C)C[C@@H]1NC(=O)[C@H](CCCN)NC(=O)[C@H](C(C)C)NC(=O)[C@@H]2Cc3ccccc3CN2C(=O)[C@H]2CCCN2C(=O)[C@H](CC(C)C)NC(=O)[C@H](CCCN)NC(=O)[C@H](C(C)C)NC(=O)[C@@H]2Cc3ccccc3CN2C(=O)[C@H]2CCCN2C1=O (HELM PEPTIDE1{L.[dP].[Tic].V.[Orn].L.[dP].[Tic].V.[Orn]}$PEPTIDE1,PEPTIDE1,1:R1-10:R2$$$V2.0) |  |  | 2.4 µM (≈ 2.8 µg/mL) |
